# Experimental data pooled from the literature.
# Compare with care: the assays were run in different laboratories.
# Target: Serine/threonine-protein kinase LATS2 (LATS2, Homo sapiens, UniProt Q9NRM7)
# Residues used in one study (Q9NRM7 1-1088): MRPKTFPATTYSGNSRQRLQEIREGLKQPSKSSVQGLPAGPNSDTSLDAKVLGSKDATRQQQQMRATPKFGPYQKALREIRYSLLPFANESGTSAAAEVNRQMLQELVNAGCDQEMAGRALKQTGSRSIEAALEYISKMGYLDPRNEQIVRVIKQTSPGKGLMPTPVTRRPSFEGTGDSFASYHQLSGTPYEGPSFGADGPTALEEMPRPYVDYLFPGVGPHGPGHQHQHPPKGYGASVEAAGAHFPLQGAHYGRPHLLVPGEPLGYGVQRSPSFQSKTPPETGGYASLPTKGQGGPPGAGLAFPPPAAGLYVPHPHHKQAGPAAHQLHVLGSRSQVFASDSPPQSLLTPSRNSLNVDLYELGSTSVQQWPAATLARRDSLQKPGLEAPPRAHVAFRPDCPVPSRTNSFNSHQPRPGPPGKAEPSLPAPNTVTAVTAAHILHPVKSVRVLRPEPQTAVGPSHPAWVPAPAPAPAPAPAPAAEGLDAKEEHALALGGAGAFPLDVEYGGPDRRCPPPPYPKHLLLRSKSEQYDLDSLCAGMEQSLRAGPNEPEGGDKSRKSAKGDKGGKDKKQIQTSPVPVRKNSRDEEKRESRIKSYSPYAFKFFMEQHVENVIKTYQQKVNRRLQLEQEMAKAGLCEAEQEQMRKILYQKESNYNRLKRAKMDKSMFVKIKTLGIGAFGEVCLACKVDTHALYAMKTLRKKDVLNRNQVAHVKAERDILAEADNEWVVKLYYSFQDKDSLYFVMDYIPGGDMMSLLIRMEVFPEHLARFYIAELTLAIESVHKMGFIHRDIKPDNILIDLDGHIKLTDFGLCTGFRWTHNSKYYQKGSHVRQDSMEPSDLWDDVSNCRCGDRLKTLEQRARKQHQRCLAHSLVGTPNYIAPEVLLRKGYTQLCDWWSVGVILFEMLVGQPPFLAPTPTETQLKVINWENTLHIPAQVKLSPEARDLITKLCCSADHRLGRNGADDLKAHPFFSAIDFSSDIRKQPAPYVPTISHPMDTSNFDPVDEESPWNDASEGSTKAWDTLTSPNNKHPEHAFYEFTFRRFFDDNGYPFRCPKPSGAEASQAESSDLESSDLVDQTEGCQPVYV
Structure (SMILES),test,test system,conditions,endpoint,value
Cc1ccc(C(=O)Nc2ccc(CN3CCN(C)CC3)c(C(F)(F)F)c2)cc1C#Cc1cnc2cccnn12,"enzyme activity, inhibitor",,23.5 nM,remaining activity,95%
Cn1cnc(Br)c1C1=CN(c2ncnc3[nH]cnc23)CCS1,"enzyme activity, inhibitor, radiometric",,50 nM,inhibition,29.1%
CC(C)(O)[C@H]1CC[C@H](Nc2ccc3ncc(-c4cccc(C(F)(F)F)c4)n3n2)CC1,"enzyme activity, inhibitor",,1 µM,remaining activity,61.4%
Cn1cncc1C1=CN(c2ncnc3[nH]cnc23)CCS1,"enzyme activity, inhibitor, radiometric",,50 nM,inhibition,34.2%
COc1cc(-c2cc(-c3ccc(N4CCNCC4)cc3)cnc2C)cc(OC)c1OC,"enzyme activity, inhibitor",,1 µM,inhibition,2%
O=C(NCc1ncc(C(F)(F)F)cc1Cl)c1ccc2c(c1)C1(CCS(=O)(=O)CC1)[C@H](C1CC1)N2S(=O)(=O)c1ccc(F)cc1,"cell-free assay, competition with immobilised ligand",,1 µM,remaining binding,100%
CCN1CCN(Cc2ccc(NC(=O)c3ccc(C)c(/C=C/c4cnc5[nH]ccc5c4OC)c3)cc2C(F)(F)F)CC1,"target engagement in cells, inhibitor, chemoproteomics",A-375,5 µM,inhibition,-21.8%
Nc1ncnc2occ(-c3ccc(NC(=O)Nc4cc(C(F)(F)F)ccc4F)cc3)c12,"cell-free assay, inhibitor",,20 µM,remaining signal,3.7%
O=C(Nc1cnn(-c2csc(C(=O)NC3COC3)c2)c1)Nc1ccccc1Cl,"enzyme activity, inhibitor",,5 µM,remaining activity,96%
Cc1cnn2ncc(-c3ccnc(N(C)C)n3)c2c1,binding,,1 µM,remaining binding,84%
COc1ccc2c(c1)O[C@H](c1ccc(OC)c(OC)c1)C[C@@H]2NC(=O)C1(c2ccc3c(c2)OC(F)(F)O3)CC1,"cell-free assay, competition with immobilised ligand",,1 µM,remaining binding,89%
O=C(Nc1cnn(-c2csc(C(=O)NC3COC3)c2)c1)Nc1c(F)cccc1Cl,"enzyme activity, inhibitor",,5 µM,remaining activity,104%
